Laboratory results from ChEMBL document CHEMBL5543129, “Peptide Inhibitor Targeting the Extraterminal Domain in BRD4 Potently Suppresses Breast Cancer Both In Vitro and In Vivo” (J Med Chem, 2024).
Activity calls are given as the source filed them. The rule behind the calls is not given here. Square brackets hold non-standard residues; d marks the D form. Peptide text beside a SMILES is read from it. Hyp = O=C(O)[C@@H]1C[C@@H](O)CN1; Ahx = NCCCCCC(=O)O

Columns and labels:
[1] = tested on: MDA-MB-231; assay: Inhibition of colony formation in human MDA-MB-231 cells at 10 uM incubated for 2 weeks by crystal violet staining based assay; assay type: functional, cell-based
Procedure, shortened: (§1)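 Cells are seeded at 1 × 10^3/well and treated with peptide (10 μM) for 2 weeks, alone or with JQ1 5 μM, iJMJD6 10 μM, ICI 2.5 μM, or tamoxifen 3 μM (tamoxifen-resistant lines). Colonies are stained with crystal violet, dissolved in 10% acetic acid, and read at 590 nm. Three biological repeats.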

[2] = Toxicity in BALB/c mouse xenografted with human […] assessed as body weight loss at 25 mg/kg, ip administered every 2 days; assay type: organism-based; conditions: in vivo, 48 h
Procedure, shortened: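 Female BALB/c nude mice (4–6 weeks) received 5 × 10^6 MCF7 cells sc in PBS, with estrogen (E2, 10–2 M) brushed on the neck every 2 days. Mice were randomized at about 50 mm3 tumor volume. Peptide in normal saline was given ip at 25 mg/kg every 2 days. Body weight was monitored.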

[3] = tested on: MCF7; assay: Downregulation of c-Myc gene expression in human MCF7 cells at 10 uM incubated for 6 hrs by RT-qPCR analysis; assay type: functional, cell-based
Procedure, shortened: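 Cells treated with peptide (10 μM) for 6 h; c-Myc, N-myc and CCND1 mRNA measured by RT-qPCR. Three biological repeats.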

[4] = Downregulation of BRD4 protein expression in human MCF7 cells assessed as fold change in remaining BRD4 level at 10 uM incubated for 24 hrs by immunoblotting analysis (reference value: 1); assay type: functional
Procedure, shortened: (§2)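 Cells treated with peptide (10 μM) for 24 h. Lysates in Tris/NaCl/EDTA/1% Triton X-100, run on 10% SDS-PAGE and immunoblotted with ECL detection. β-actin as loading control. Three repeats, quantified against untreated cells.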

[5] = Downregulation of JMJD6 protein expression in human MCF7 cells assessed as fold change in remaining JMJD6 level at 10 uM incubated for 24 hrs by immunoblotting analysis (reference value: 1); assay type: functional; procedure, shortened: as §2
[6] = Downregulation of CCND1 protein expression in human MCF7 cells assessed as fold change in remaining CCND1 level at 10 uM incubated for 24 hrs by immunoblotting analysis (reference value: 1); assay type: functional; procedure, shortened: as §2
[7] = tested on: Mus musculus; assay: Downregulation of CCND1 mRNA expression in BALB/c mouse tumor xenografted with human MDA-MB-231 cells at 25 mg/kg, ip administered every 2 days by RT-qPCR analysis; assay type: functional, organism-based
[8] = tested on: Mus musculus; assay: Downregulation of BRD4 mRNA expression in BALB/c mouse tumor xenografted with human MCF7 cells at 25 mg/kg, ip administered every 2 days by RT-qPCR analysis; assay type: functional, organism-based
[9] = tested on: MDA-MB-231; assay: Inhibition of cell migration in human MDA-MB-231 cells at 10 uM incubated for 12 hrs by inverted microscopic assay; assay type: functional, cell-based
Procedure, shortened: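 Cells are seeded at 5 × 10^5/well and scratched at 80–90% confluence. They are kept in serum-free medium with peptide (10 μM); partner agents are JQ1 5 μM, iJMJD6 10 μM, or ICI 2.5 μM. Wound area is imaged by inverted microscope at 0 and 12 or 24 h. Wound closure % = (A0−A1)/A0 × 100. Three biological repeats.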

[10] = Toxicity in BALB/c mouse xenografted with human MCF7 cells assessed as change in liver weight at 12.5 mg/kg, ip administered every 2 days in presence of 50 mg/kg JQ1; assay type: organism-based; conditions: in vivo, 48 h
[11] = Toxicity in BALB/c mouse xenografted with human MDA-MB-231 cells assessed as change in heart morphology at 12.5 mg/kg, ip administered every 2 days in presence of 50 mg/kg JQ1; assay type: organism-based; conditions: in vivo, 48 h
Procedure, shortened: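 Female BALB/c nude mice (4–6 weeks) carried sc MDA-MB-231 xenografts (5 × 10^6 cells) and were randomized at about 50 mm3. Peptide (12.5 mg/kg ip in saline) and JQ1 (50 mg/kg ip, DMSO/10% HPBCD 1:10) were given every 2 days, alone or combined. Body weight was recorded, and heart, liver, spleen, lung and kidney morphology and weight were assessed.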

[12] = tested on: MCF7; assay: Inhibition of colony formation in human MCF7 cells at 10 uM incubated for 2 weeks in presence of JMJD6 inhibitor by crystal violet staining based assay; assay type: functional, cell-based; procedure, shortened: as §1
[13] = tested on: T47D; assay: Inhibition of colony formation in human T47D cells at 10 uM incubated for 2 weeks in presence of JMJD6 inhibitor by crystal violet staining based assay; assay type: functional, cell-based; procedure, shortened: as §1
[14] = tested on: MCF7; assay: Antitumor activity against human MCF7 cells xenografted in BALB/c nude mouse assessed as reduction in tumor volume at 12.5 mg/kg, ip administered every 2 days in presence of 12.5 mg/kg JMJD6 inhibitor; assay type: functional, organism-based
Procedure, shortened: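 Female BALB/c nude mice given 5 × 10^6 cells sc (MCF7 mice with E2 10^-2 M every 2 days), randomised at ~50 mm3. Peptide 12.5 mg/kg ip (saline) every 2 days, plus JQ1 50 mg/kg ip (DMSO/10% HPBCD 1:10) every 2 days or iJMJD6 12.5 mg/kg ip (DMSO/PBS 1:20). Caliper volume every 2 days; tumours weighed at the end.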

[15] = Toxicity in BALB/c mouse xenografted with human MCF7 cells assessed as change in body weight at 12.5 mg/kg, ip administered every 2 days in presence of 12.5 mg/kg JMJD6 inhibitor; assay type: organism-based; conditions: in vivo, 48 h
Procedure, shortened: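 Female BALB/c nude mice carried MCF7 xenografts (5 × 10^6 cells sc, E2 10–2 M brushed every 2 days) and were randomized at about 50 mm3. Peptide was given at 12.5 mg/kg ip every 2 days, and iJMJD6 (DMSO/PBS 1:20) at 12.5 mg/kg ip every other day, alone or combined. Body and organ weights were recorded.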

[16] = tested on: MCF7; assay: Inhibition of colony formation in human MCF7 cells at 10 uM incubated for 2 weeks in presence of fulvestrant by crystal violet staining based assay; assay type: functional, cell-based; procedure, shortened: as §1
[17] = tested on: T47D; assay: Inhibition of colony formation in human T47D cells at 10 uM incubated for 2 weeks in presence of fulvestrant by crystal violet staining based assay; assay type: functional, cell-based; procedure, shortened: as §1
[18] = Downregulation of BRD4 protein expression in BALB/c mouse tumor xenografted with human MCF7 cells assessed as fold change in remaining BRD4 level at 25 mg/kg, ip administered every 2 days by immunoblotting analysis; assay type: functional
Procedure, shortened: (§3)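 Tumours taken from xenograft mice dosed with peptide at 25 mg/kg ip every 2 days. […] Three repeats.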

[19] = Downregulation of BRD4 protein expression in BALB/c mouse tumor xenografted with human MDA-MB-231 cells assessed as fold change in remaining BRD4 level at 25 mg/kg, ip administered every 2 days by immunoblotting analysis; assay type: functional; procedure, shortened: as §3
[20] = Downregulation of JMJD6 protein expression in BALB/c mouse tumor xenografted with human MDA-MB-231 cells assessed as fold change in remaining JMJD6 level at 25 mg/kg, ip administered every 2 days by immunoblotting analysis; assay type: functional; procedure, shortened: as §3

| Compound | inhibition [1] | Activity [2] | Activity [3] | fold change (FC) [4] | fold change (FC) [5] | fold change (FC) [6] | Activity [7] | Activity [8] | inhibition [9] | Activity [10] | Activity [11] | inhibition [12] | inhibition [13] | Activity [14] | Activity [15] | inhibition [16] | inhibition [17] | fold change (FC) [18] | fold change (FC) [19] | fold change (FC) [20] |
| --- | --- | --- | --- | --- | --- | --- | --- | --- | --- | --- | --- | --- | --- | --- | --- | --- | --- | --- | --- | --- |
| H-YGRKKRRQRRRRNQKFKCGE-OH | Active | Non-Toxic | Active | 1.14 | 0.91 | 0.68 | Active | inactive | Active | Non-Toxic | Non-Toxic | Active | Active | Active | Non-Toxic | Active | Active | 0.54 | 0.63 | 0.98 |
| CC[C@H](C)[C@H](NC(=O)[C@H](Cc1ccc(O)cc1)NC(=O)[C@@H]1C[C@@H](O)CN1C(=O)[C@H](C)NC(=O)[C@@H](NC(=O)CCCCCNC(=O)[C@H](CCC(=O)O)NC(=O)CNC(=O)[C@H](CS)NC(=O)[C@H](CCCCN)NC(=O)[C@H](Cc1ccccc1)NC(=O)[C@H](CCCCN)NC(=O)[C@H](CCC(N)=O)NC(=O)[C@H](CC(N)=O)NC(=O)[C@H](CCCNC(=N)N)NC(=O)[C@H](CCCNC(=N)N)NC(=O)[C@H](CCCNC(=N)N)NC(=O)[C@H](CCCNC(=N)N)NC(=O)[C@H](CCC(N)=O)NC(=O)[C@H](CCCNC(=N)N)NC(=O)[C@H](CCCNC(=N)N)NC(=O)[C@H](CCCCN)NC(=O)[C@H](CCCCN)NC(=O)[C@H](CCCNC(=N)N)NC(=O)CNC(=O)[C@@H](N)Cc1ccc(O)cc1)[C@@H](C)CC)C(=O)O (H-YGRKKRRQRRRRNQKFKCGE[Ahx]IA[Hyp]YI-OH) | Active | Non-Toxic | Active | 0.63 | 0.5 | 0.58 | Active | inactive | Active | Non-Toxic | Non-Toxic | Active | Active | Active | Non-Toxic | Active | Active | 0.16 | 0.15 | 0.48 |
